Experimental data published in ChEMBL document CHEMBL1641462, “Synthesis and in vivo evaluation of ¹⁸F-fluoroethyl GF120918 and XR9576 as positron emission tomography probes for assessing the function of drug efflux transporters” (Bioorg Med Chem, 2011).
Activity calls are given as the source filed them.

Legend:
Assay type in all cases: cell-based
Conditions in all cases: 7.4 M; tested as the 18F-labelled form
[1] = Increase of P-glycoprotein-mediated intracellular drug uptake expressed in human MES-SA/Dx5 cells at 7.4 MBq/ml after 120 mins by gamma counting in presence of 10 uM of quinoline-3-carboxylic acid [2-(4-{2-[7-(2-fluoroethoxy)- 6-methoxy-3,4-dihydro-1H-isoquinolin-2-yl]ethyl}phenylc arbamoyl)-4,5-dimethoxyphenyl]amide
How it was run: (§1)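 MES-SA/Dx5 doxorubicin-resistant human uterine sarcoma cells grown in McCoy's 5A + 10% FCS at 37 °C, 5% CO2; monolayers (10^5 cells/well) incubated 120 min with 7.4 MBq/ml [18F]-tracer ± 10 µM inhibitor. Washed five times in cold PBS, lysed in 0.2 M NaOH, gamma counted, normalized to protein (%ICD/mg). Percent increase vs untreated cells; triplicate.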

[2] = Increase of P-glycoprotein-mediated intracellular drug uptake expressed in human MES-SA/Dx5 cells at 7.4 MBq/ml after 120 mins by gamma counting in presence of 10 uM of GF120918; how it was run: as §1
[3] = Increase of P-glycoprotein-mediated intracellular drug uptake expressed in human MES-SA/Dx5 cells at 7.4 MBq/ml after 120 mins by gamma counting in presence of 10 uM of N-(4-(2-(1,2,3,4-tetrahydro-6,7-dimethoxy-2- isoquinolinyl)ethyl)phenyl)-9,10-dihydro-5-fluoroethoxy-9- oxo-4-acridine carboxamide; how it was run: as §1
[4] = Increase of P-glycoprotein-mediated intracellular drug uptake expressed in human MES-SA/Dx5 cells at 7.4 MBq/ml after 120 mins by gamma counting in presence of 10 uM of XR9576; how it was run: as §1

Measured: Drug uptake

COc1cc(NC(=O)c2cnc3ccccc3c2)c(C(=O)Nc2ccc(CCN3CCc4cc(OC)c(OCCF)cc4C3)cc2)cc1OC
active: all assays above

COc1cc2c(cc1OC)CN(CCc1ccc(NC(=O)c3cccc4c(=O)c5cccc(OCCF)c5[nH]c34)cc1)CC2
active: all assays above
